Measurements from ChEMBL document CHEMBL1140779, “Trisubstituted 1,2,4-triazoles as ligands for the ghrelin receptor: on the significance of the orientation and substitution at position 3” (Bioorg Med Chem Lett, 2008).

Assays:
[1] = molecular target: T1, Growth hormone secretagogue receptor type 1 (Homo sapiens, UniProt Q92847); assay: Displacement of [125I]His9-ghrelin from human GHSR1a receptor expressed in LLC PK1 cells; type: cell-based
[2] = molecular target: T1, Growth hormone secretagogue receptor type 1; assay: Agonist activity at human GHSR1a receptor expressed in CHO cells assessed as intracellular calcium mobilization at 10 uM relative to ghrelin; type: functional, cell-based
Outline: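 Transiently electroporated hGHS-R1a CHO cells loaded with Fluo-4AM; compound at 10 µM, triplicate, at least 2 independent experiments; fluorescence rise (485/525 nm, 60 s read) compared with buffer-only basal; maximal output taken as that of 0.1 µM ghrelin.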

[3] = molecular target: T1, Growth hormone secretagogue receptor type 1; assay: Agonist activity at human GHSR1a receptor expressed in CHO cells assessed as intracellular calcium mobilization; type: functional, cell-based
[4] = molecular target: T1, Growth hormone secretagogue receptor type 1; assay: Antagonist activity at human GHSR1a receptor expressed in CHO cells assessed as reduction of ghrelin-induced intracellular calcium mobilization; type: functional, cell-based
[5] = molecular target: T1, Growth hormone secretagogue receptor type 1; assay: Antagonist activity at human GHSR1a receptor expressed in CHO cells assessed as intracellular calcium mobilization

T1 sequence (Q92847 whole entry): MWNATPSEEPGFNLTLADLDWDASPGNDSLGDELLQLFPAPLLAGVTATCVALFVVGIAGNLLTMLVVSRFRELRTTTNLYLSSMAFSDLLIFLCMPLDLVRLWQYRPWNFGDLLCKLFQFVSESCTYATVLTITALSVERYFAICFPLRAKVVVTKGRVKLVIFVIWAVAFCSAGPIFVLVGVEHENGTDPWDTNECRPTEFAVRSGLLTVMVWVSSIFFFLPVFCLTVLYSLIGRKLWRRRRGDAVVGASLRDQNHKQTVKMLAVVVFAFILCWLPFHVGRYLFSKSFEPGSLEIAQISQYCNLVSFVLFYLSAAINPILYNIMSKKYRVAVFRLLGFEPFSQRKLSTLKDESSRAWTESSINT

Row | Structure (SMILES) | IC50 [1] [µM] | Activity [2] [%] | EC50 [3] [µM] | IC50 [4] [µM] | Kb [4] [µM] | Kb [5] [µM]
1 | COc1ccc(Cn2c(CCc3c[nH]c4ccccc34)nnc2[C@H](Cc2c[nH]c3ccccc23)NC(=O)C2CCOCC2)cc1 | 1.3 | 0 | 0.024 | – | – | –
2 | COc1ccc(Cn2c(Cc3ccccc3)nnc2[C@@H](Cc2c[nH]c3ccccc23)NC(=O)C(C)(C)N)cc1 | – | 9 | – | 0.87 | 0.019 | –
3 | COc1ccc(Cn2c(CCc3c[nH]c4ccccc34)nnc2[C@@H](Cc2c[nH]c3ccccc23)NC(=O)C2CCOCC2)cc1 | 0.045 | 2 | 0.024 | – | – | –
4 | COc1ccc(Cn2c(CCc3ccccc3)nnc2[C@H](Cc2c[nH]c3ccccc23)NC(=O)C(C)(C)N)c(OC)c1 | 0.45 | 4 | – | – | – | –
5 | COc1ccc(Cn2c(Cc3ccccc3)nnc2[C@@H](Cc2ccccc2)NC(=O)C(C)(C)N)cc1 | > 1 | 6 | – | – | – | –
6 | COc1ccc(Cn2c(CCc3c[nH]c4ccccc34)nnc2[C@@H](Cc2c[nH]c3ccccc23)NC(=O)C(C)(C)N)c(OC)c1 | – | 0 | – | 0.62 | – | –
7 | COc1ccc(Cn2c(CCc3c[nH]c4ccccc34)nnc2[C@@H](Cc2ccccc2)NC(=O)C(C)(C)N)cc1 | 0.2 | 6 | – | – | – | –
8 | COc1ccc(Cn2c(Cc3ccccc3)nnc2[C@@H](Cc2c[nH]c3ccccc23)NC(=O)C(C)(C)N)c(OC)c1 | – | 0 | – | – | – | –
9 | COc1ccc(Cn2c(CCc3ccccc3)nnc2[C@H](Cc2c[nH]c3ccccc23)NC(=O)C(C)(C)N)cc1 | > 1 | 0 | – | – | – | –
10 | COc1ccc(Cn2c(CCCc3ccccc3)nnc2[C@H](Cc2c[nH]c3ccccc23)NC(=O)C(C)(C)N)cc1 | > 1 | 17 | – | – | – | –
11 | COc1ccc(Cn2c(CCc3c[nH]c4ccccc34)nnc2[C@@H](Cc2c[nH]c3ccccc23)NC(=O)C(C)(C)N)cc1 | – | – | – | 0.19 | – | –
12 | COc1ccc(Cn2c(CCc3c[nH]c4ccccc34)nnc2[C@@H](CC(=O)OCc2ccccc2)NC(=O)C(C)(C)N)cc1 | 0.45 | 5 | – | – | – | –
13 | COc1ccc(Cn2c(CCc3ccccc3)nnc2[C@@H](Cc2c[nH]c3ccccc23)NC(=O)C(C)(C)N)c(OC)c1 | – | 0 | – | 0.8 | – | –
14 | COc1ccc(Cn2c(CCc3c[nH]c4ccccc34)nnc2[C@H](Cc2c[nH]c3ccccc23)NC(=O)[C@@H]2CCCN2)cc1 | 0.65 | 0 | – | – | – | 0.44
15 | COc1ccc(Cn2c(Cc3ccccc3)nnc2[C@H](Cc2c[nH]c3ccccc23)NC(=O)C(C)(C)N)cc1 | > 1 | 5 | – | – | – | –
16 | COc1ccc(Cn2c(CCc3c[nH]c4ccccc34)nnc2[C@H](Cc2c[nH]c3ccccc23)NC(=O)C2CCNCC2)cc1 | 0.007 | 100 | 0.032 | – | – | –
17 | COc1ccc(Cn2c(CCc3c[nH]c4ccccc34)nnc2[C@@H](COCc2ccccc2)NC(=O)C(C)(C)N)cc1 | 0.8 | 0 | – | – | – | –
18 | COc1ccc(Cn2c(Cc3ccccc3)nnc2[C@H](Cc2c[nH]c3ccccc23)NC(=O)C(C)(C)N)c(OC)c1 | > 1 | 11 | – | – | – | –
19 | COc1ccc(Cn2c(CCCc3ccccc3)nnc2[C@@H](Cc2c[nH]c3ccccc23)NC(=O)C(C)(C)N)cc1 | – | 0 | – | 0.6 | – | –
20 | COc1ccc(Cn2c(CCc3c[nH]c4ccccc34)nnc2[C@@H](Cc2c[nH]c3ccccc23)NC(=O)c2ccccn2)cc1 | 0.008 | 0 | – | – | – | –
21 | COc1ccc(Cn2c(CCc3c[nH]c4ccccc34)nnc2[C@H](Cc2c[nH]c3ccccc23)NC(=O)C(C)(C)N)c(OC)c1 | – | 4 | – | 3.2 | 0.069 | –
22 | COc1ccc(Cn2c(CCc3c[nH]c4ccccc34)nnc2[C@@H](Cc2c[nH]c3ccccc23)NC(=O)[C@@H]2CCCN2)cc1 | – | – | – | – | – | 0.006
23 | COc1ccc(Cn2c(CCc3c[nH]c4ccccc34)nnc2[C@H](Cc2c[nH]c3ccccc23)NC(=O)C(C)(C)N)cc1 | 0.14 | 31 | – | – | – | –
24 | COc1ccc(Cn2c(CCc3ccccc3)nnc2[C@@H](Cc2c[nH]c3ccccc23)NC(=O)C(C)(C)N)cc1 | – | 2 | – | 0.275 | – | –
